Active and inactive are the calls of the source. The rule behind the calls is not given here.

A short description of data set [1]: Drug uptake in Candida albicans CAF4-2 beta-ME extracted cell wall protein assessed per 10^7 cells at 31.5 uM within 15 mins by SDS-PAGE in presence of 10 mM NaPB. It counts as ADME, cell-based. The following applies: 0.25 h. In a few lines:
(§1)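 Early-log cells (1 x 10^8) washed and suspended in 10 mM NaPB with 31.5 µM biotin-labeled peptide at 37°C with shaking, sampled at timepoints to 90 min. Cell wall released with 1% β-ME in ammonium carbonate pH 8.0, 30 min, 37°C. Extract run on 16% Tricine SDS-PAGE (10 µg/lane), blotted, detected with streptavidin-HRP, quantitated against peptide standards.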

A short description of data set [2]: Drug uptake in Candida albicans CAF4-2 beta-ME extracted cell wall protein assessed per 10^7 cells at 31.5 uM within 5 mins by SDS-PAGE in presence of 10 mM NaPB. It counts as ADME, cell-based. In a few lines:
as §1

The target of data set [3] is Heat shock protein SSA2 (Candida albicans (strain SC5314 / ATCC MYA-2876) (Yeast)) (UniProt P46587). The data set is described as follows: Binding affinity to Candida albicans AKRLIGRKFDDHE region of Ssa2 at 2 uM by chemiluminescence assay. In outline: (§2)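 Overlapping Ssa2p peptides spotted on cellulose-β-alanine membranes; methanol rinse, TBS (pH 8.0) washes, 2 h blocking in albumin/biotin-free buffer at room temperature. Biotin-labeled peptide (2 µM) in blocking buffer, 3 h at room temperature, washed; streptavidin-HRP (1:20,000) 1 h; chemiluminescent detection and imaging. Repeatability confirmed by reprobing after regeneration (30 min, 50°C).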
Sequence of Heat shock protein SSA2 (Candida albicans (strain SC5314 / ATCC MYA-2876) (Yeast)) (P46587 whole entry): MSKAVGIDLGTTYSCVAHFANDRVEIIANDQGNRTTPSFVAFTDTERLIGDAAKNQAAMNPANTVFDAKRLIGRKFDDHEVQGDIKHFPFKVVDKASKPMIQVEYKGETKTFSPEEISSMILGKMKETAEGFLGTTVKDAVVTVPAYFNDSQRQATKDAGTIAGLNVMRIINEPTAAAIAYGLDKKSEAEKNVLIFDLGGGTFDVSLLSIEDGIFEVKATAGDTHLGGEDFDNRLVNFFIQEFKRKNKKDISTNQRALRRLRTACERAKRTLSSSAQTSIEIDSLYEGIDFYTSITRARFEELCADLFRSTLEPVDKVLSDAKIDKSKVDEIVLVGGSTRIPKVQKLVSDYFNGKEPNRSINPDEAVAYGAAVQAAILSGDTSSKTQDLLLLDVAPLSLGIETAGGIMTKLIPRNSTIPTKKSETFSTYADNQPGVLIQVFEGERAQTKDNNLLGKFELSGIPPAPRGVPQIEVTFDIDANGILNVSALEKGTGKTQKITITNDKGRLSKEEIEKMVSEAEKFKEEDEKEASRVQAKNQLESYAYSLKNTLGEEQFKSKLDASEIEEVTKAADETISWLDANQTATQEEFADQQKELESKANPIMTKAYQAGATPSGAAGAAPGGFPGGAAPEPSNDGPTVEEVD

The subject of data set [4] is Candida albicans. The data set is described as follows: Candidacidal activity against Candida albicans CAF4-2 having ssa2delta mutation assessed as cell death below 31.5 uM treated for 1 hr measured after 48 hrs by microdilution plate assay. It counts as functional, organism-based. A general note: Dilution methods test growth across graded concentrations, often in twofold steps.

For data set [5], the system named is Candida albicans. The data set is described as follows: Candidacidal activity against wild type Candida albicans CAF4-2 at >62 uM after 3 hrs by radial diffusion assay. It counts as functional, organism-based. In a few lines: (§3)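 C. albicans cells grown in YNB were set into underlay gels. Peptides were loaded into punched wells and incubated overnight. Clear-zone diameters (10 units = 1 mm) were plotted against peptide concentration and converted to cell death. Incubation was in 10 mM or 100 mM NaPB. Means and SD from three independent experiments.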

The subject of data set [6] is Candida albicans. As to the kind of experiment: Candidacidal activity against wild type Candida albicans CAF4-2 at >62 uM after 3 hrs by radial diffusion assay in presence of 100 mM NaPB. It counts as functional, organism-based. In a few lines:
as §3

In data set [7] the test system is Candida albicans. As to the kind of experiment: Candidacidal activity against wild type Candida albicans CAF4-2 after 3 hrs by radial diffusion assay. It counts as functional, organism-based. In outline: as §3
Data set [8] concerns Candida albicans. The data set is described as follows: Candidacidal activity against wild type Candida albicans CAF4-2 after 3 hrs by radial diffusion assay in presence of 100 mM NaPB. It counts as functional, organism-based. In outline:
as §3

Data set [9] deals with Candida albicans. As to the kind of experiment: Candidacidal activity against Candida albicans CAF4-2 having ssa1delta mutation after 3 hrs by radial diffusion assay. It counts as functional, organism-based. In a few lines:
(§4)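 Radial diffusion: C. albicans cells incorporated into underlay gels; peptides loaded into wells punched in the gel and incubated overnight. Clear-zone diameters (no growth) converted to cell death and plotted against peptide concentration. Means and SD of three independent experiments.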

In data set [10] the test system is Candida albicans. The data set is described as follows: Candidacidal activity against Candida albicans CAF4-2 having ssa2delta mutation assessed as cell death at 31.5 uM treated for 1 hr measured after 48 hrs by microdilution plate assay. It counts as functional.
Data set [11] concerns Candida albicans. As to the kind of experiment: Candidacidal activity against Candida albicans CAF4-2 having ssa1delta mutation assessed as cell death below 31.5 uM treated for 1 hr measured after 48 hrs by microdilution plate assay. It counts as functional, organism-based.
In data set [12] the target is Heat shock protein SSA2 (Candida albicans (strain SC5314 / ATCC MYA-2876) (Yeast)) (UniProt P46587). As to the kind of experiment: Binding affinity to Candida albicans KRKNKKDISTNQR region of Ssa2 at 2 uM by chemiluminescence assay. In a few lines:
as §2

Data set [13] deals with Candida albicans. As to the kind of experiment: Candidacidal activity against Candida albicans CAF4-2 having ssa2delta mutation after 3 hrs by radial diffusion assay. It counts as functional, organism-based. In a few lines:
as §4

Data set [14] relates to Candida albicans. The data set is described as follows: Candidacidal activity against wild type Candida albicans CAF4-2 assessed as cell death at 31.5 uM treated for 1 hr measured after 48 hrs by microdilution plate assay. It counts as functional.
In data set [15] the test system is Candida albicans. As to the kind of experiment: Candidacidal activity against Candida albicans CAF4-2 having ssa1delta mutation assessed as cell death at 31.5 uM treated for 1 hr measured after 48 hrs by microdilution plate assay. It counts as functional.
The subject of data set [16] is Candida albicans. The data set is described as follows: Candidacidal activity against wild type Candida albicans CAF4-2 assessed as cell death below 31.5 uM treated for 1 hr measured after 48 hrs by microdilution plate assay. It counts as functional, organism-based. In outline: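 Candidacidal microdilution assay: 1 x 10^6 cells exposed to peptide for 1 h, diluted to quench, plated on YNB agar. Loss of viability = [1 − (colonies treated/colonies control)] x 100. Means and SD from three independent experiments.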

Data set [17] relates to Candida albicans. The data set is described as follows: Candidacidal activity against wild type Candida albicans CAF4-2 after 3 hrs by radial diffusion assay in presence of 10 mM NaPB. It counts as functional, organism-based. In a few lines: as §3
The nature of data set [18]: Drug uptake in Candida albicans CAF4-2 cytoplasmic extract assessed per 10^7 cells at 31.5 uM after 90 mins by SDS-PAGE in presence of 10 mM NaPB. It counts as ADME, Cytoplasm. The following applies: 1.5 h. In a few lines: (§5)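 Wild-type or ssa2 cells were incubated with biotin-labeled peptide (31.5 µM) in 10 mM NaPB at 37°C for 5–90 min. Cell wall was extracted with 1% β-ME in ammonium carbonate (pH 8.0), 30 min at 37°C. Cytosol was obtained by glass-bead lysis with protease inhibitors. Extracts (10 µg/lane) were run on 16% Tricine SDS-PAGE, blotted, and detected with streptavidin-HRP. Amounts were quantified against peptide standards (0.06125–0.5 µg) and expressed per 10^7 cells.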

Data set [19] is described as follows: Drug uptake in Candida albicans CAF4-2 cell wall extract at 31.5 uM within 5 mins by SDS-PAGE in presence of 10 mM NaPB. The following applies: caf4-2, 5 min. It counts as ADME, cell-based. In a few lines:
as §5

Data set [20] relates to Candida albicans. As to the kind of experiment: Drug uptake in Candida albicans CAF4-2 assessed as reduction of free drug in cell supernatant at 31.5 uM after 15 mins by slot blot assay. It counts as ADME, organism-based. The following applies: in vivo, 0.25 h. In outline:
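Early-log cells (1 x 10^8) were washed and suspended in 10 mM NaPB with biotin-labeled peptide (31.5 µM) for 5–90 min with shaking. After centrifugation at 4°C, supernatants were applied to PVDF by slot blot. The membrane was blocked in 3% milk/TBST, probed with streptavidin-HRP (1:1,000), and developed for remaining free peptide.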

Data set [21] is described as follows: Drug uptake in Candida albicans CAF4-2 cytoplasmic extract assessed per 10^7 cells at 31.5 uM within 15 mins by SDS-PAGE in presence of 10 mM NaPB. The following applies: 0.25 h. It counts as ADME, Cytoplasm. In a few lines: as §5
Data set [22] in a line: Drug uptake in Candida albicans CAF4-2 having ssa2delta mutation cytoplasmic extract assessed per 10^7 cells at 31.5 uM upto 30 mins by SDS-PAGE in presence of 10 mM NaPB. It counts as ADME, Cytoplasm. The following applies: 0.5 h. In outline:
(§6)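 Cells in 10 mM NaPB with biotin-labeled peptide (31.5–32 µM) at 37°C for 5–90 min. After β-ME cell-wall extraction, cells bead-lysed at 4°C in NaPB with protease inhibitors; cytosol from 13,000 rpm spin. Cytosolic protein (10 µg/lane) on Tricine SDS-PAGE, streptavidin-HRP blot, quantitated against peptide standards.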

Data set [23] concerns Candida albicans. The data set is described as follows: Drug uptake in Candida albicans CAF4-2 having ssa2delta mutation assessed as reduction of free drug in cell supernatant at 31.5 uM after 30 mins by slot blot assay. It counts as ADME, organism-based. The following applies: in vivo, 0.5 h. In a few lines:
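Supernatant depletion: wt and ssa2 cells (1 x 10^8 in 1 ml 10 mM NaPB) incubated with 31.5 µM biotin-labeled peptide for 5–90 min with shaking. Cells pelleted at 4°C; 50 µl of supernatant slot-blotted onto PVDF, blocked with milk, probed with streptavidin-HRP. Buffer-only cells used as control.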

Data set [24] can be described thus: Drug uptake in Candida albicans CAF4-2 cytoplasm at 31.5 uM within 5 mins by SDS-PAGE in presence of 10 mM NaPB. It counts as ADME. In outline:
as §6

Consider H-AQRHHGYKRQFH-OH [listing 1 of 2 here], for which the values for the Drug uptake in data set [1] and in data set [2] were 0.2 µg and 0.15 µg, respectively.

For H-AQRHHGYKRQFH-OH [listing 2 of 2 here], the result (in data set [3]; in the data set with Candida albicans [4]; in the data set with Candida albicans [6]; in the data set with Candida albicans [7]; in the data set on Candida albicans [8]; with Candida albicans [9]) was inactive. Besides, the outcome (with Candida albicans [11]; in data set [12]; in the data set on Candida albicans [13]; in the data set on Candida albicans [16]) was inactive. Moreover, the result in the data set with Candida albicans [5] and with Candida albicans [17] was Active. The Activity with Candida albicans [10], with Candida albicans [14] and in the data set on Candida albicans [15] was less than 10% in each case.

In the case of H-AKRHHGYKRKFH-OH [listing 1 of 2 here], the result (in data set [3]; with Candida albicans [7]; in the data set on Candida albicans [9]; in data set [12]; with Candida albicans [17]) was Active. The result with Candida albicans [4], in the data set with Candida albicans [8], in the data set with Candida albicans [11] and with Candida albicans [13] was inactive. In addition, the Activity came to 76% in the data set on Candida albicans [10], 90% with Candida albicans [14] and 90% with Candida albicans [15].

For the substance H-AKRHHGYKRKFH-OH [listing 2 of 2 here], the Drug uptake in data set [18] was 0.2 µg; in data set [19], “Active”; in the data set on Candida albicans [20], “Active”; in data set [1], “Active”; in [21], 0.26 µg; in data set [22], less than 0.2 µg. Also, the figures for the Drug uptake entry (with Candida albicans [23]; in data set [2]; in [24]) were “Active”, 0.1 µg and “Active”, respectively.

The values above are taken from ChEMBL document CHEMBL1255233, “The P-113 fragment of histatin 5 requires a specific peptide sequence for intracellular translocation in Candida albicans, which is independent of cell wall binding” (Antimicrob Agents Chemother, 2008).
